These results are taken from ChEMBL document CHEMBL1142960, “Synthesis and structure-activity relationships for 2,4-dinitrobenzamide-5-mustards as prodrugs for the Escherichia coli nfsB nitroreductase in gene therapy” (J Med Chem, 2007).

In series [1] the test system is V79. In words: Antiproliferative activity against chinese hamster V79 NTRpuro cells after 18 hrs. The format is functional, cell-based. As to conditions: Cricetulus griseus, V79, 18 h.
Series [2] in a line: Solubility in alpha MEM. Type of series: physicochemical. In outline: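 Solubility (mM) in α-MEM with 5% fetal calf serum at ambient temperature, measured by HPLC.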
The test system of series [3] is V79. In words: Clonogenic survival of 97% V79 NTRoua cells in co-cultures with 3% V79 NTRpuro cells after 5 hrs by MCL assay. The format is functional, Cricetulus griseus. In outline:
(§1)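 Multicellular layer cocultures of 3% V79-NTRpuro activators and 97% V79oua NTR-ve targets (ouabain-resistant), exposed to prodrug for 5 h. MCLs were then trypsin-dissociated and plated in ouabain or puromycin selective media for clonogenic survival. C10 (10% survival) interpolated for activators and targets; AC/TC ratio derived. Mean with SEM or range over independent experiments.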

Series [4] has as its system V79. In words: Clonogenic survival of 3% V79 NTRpuro cells in co-cultures with 97% V79 NTRoua after 5 hrs by MCL assay. The format is functional, Cricetulus griseus. The method in brief: as §1
Series [5] deals with EMT6. In words: Antiproliferative activity against mouse wild type EMT6 NTR-ve cells after 18 hrs. Type of series: functional, cell-based. The following applies: EMT6, 18 h.
A short description of series [6]: Toxicity in ip dosed CD1 nude mouse in DMSO. The format is organism-based. The following applies: in vivo. In outline: (§2)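 Maximum tolerated dose (MTD) determined in CD-1 nude mice after a single i.p. injection of prodrug, given in the vehicle named in each line.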
Series [7] is described as follows: Stability in alpha MEM at 37 degC after 24 hrs. Type of series: physicochemical. The following applies: read-out: Stability. The method in brief: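 Percent parent compound remaining, by HPLC, after holding in α-MEM with 5% fetal calf serum at 37 °C for 24 h.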
The test system of series [8] is EMT6. In words: Antitumor activity against mixed mouse EMT6/EMT6 NTRpuro cells injected in CD1 nude mouse assessed as cell kill at 1780 umol/kg, ip in DMSO after 18 hrs. Type of series: functional.
For series [9], the system named is V79. In words: Selectivity ratio of IC50 for V79 NTR-ve cells to IC50 for V79 NTRpuro cells. The format is functional, Cricetulus griseus.
Series [10] relates to EMT6. Put plainly: Selectivity ratio of IC50 for EMT6 NTR-ve cells to IC50 forEMT6 NTRpuro cells. Type of series: functional, Mus musculus.
Series [11] can be described thus: Antiproliferative activity against human Skov3 NTRneo cells after 18 hrs. The format is functional, cell-based. The following applies: SK-OV-3, 18 h.
Series [12] has as its system WiDr. In words: Antiproliferative activity against human WiDr NTRneo cells after 18 hrs. The format is functional, cell-based.
Series [13] deals with WiDr. Put plainly: Antiproliferative activity against human wild type WiDr NTR-ve cells after 18 hrs. The format is functional, cell-based.
The subject of series [14] is V79. In words: Clonogenic survival ratio of 3% V79 NTRpuro cells to 97% V79 NTRoua cells in co-culture. Type of series: functional, Cricetulus griseus. The method in brief:
as §1

For series [15], the system named is V79. In words: Clonogenic survival of V79 NTRoua cells after 5 hrs by MCL assay. Type of series: functional, Cricetulus griseus.
For series [16], the system named is EMT6. Put plainly: Antiproliferative activity against mouse EMT6 NTRpuro cells after 18 hrs. The following applies: EMT6, 18 h. Type of series: functional, cell-based.
The nature of series [17]: Selectivity ratio of IC50 for Skov3 NTR-ve cells to IC50 for Skov3 NTRneo cells. Type of series: functional, Homo sapiens.
Series [18] can be described thus: Partition coefficient at pH 7.4 by shake-flask method. The format is physicochemical. The following applies: octanol/water. In outline: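 Octanol-water partition coefficient by shake-flask at pH 7.4, reported with SEM.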
The test system of series [19] is WiDr. Put plainly: Antitumor activity against human 100% WiDr NTRneo tumor cells injected in CD1 nude mouse assessed as growth delay at 1780 umol/kg, ip in DMSO. The format is functional. The method in brief: (§3)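 WiDr-NTRneo tumours (100% NTR+ve, or 1:9 NTR+ve:NTR-ve mixtures) in CD-1 nude mice, given a single i.p. dose at MTD. Read-out is median growth delay to 15 mm mean diameter, plus tumours not palpable 100 days after treatment. Aziridine given at 200 µmol/kg as positive control in every experiment.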

The subject of series [20] is WiDr. In words: Antitumor activity against mixed human 10% WiDr NTRneo/ 90% WiDr tumor cells injected in CD1 nude mouse assessed as growth delay at 1780 umol/kg, ip in DMSO. Type of series: functional. In outline: as §3
Series [21] concerns V79. In words: Antiproliferative activity against chinese hamster wild-type V79 NTR-ve cells after 18 hrs. The format is functional, cell-based. The following applies: Cricetulus griseus, V79, 18 h.
Series [22] relates to WiDr. In words: Selectivity ratio of IC50 for WiDr NTR-ve cells to IC50 for WiDr NTRneo cells. Type of series: functional, Homo sapiens.
Series [23] in a line: Antiproliferative activity against human wild type Skov3 NTR-ve cells after 18 hrs. The format is functional, cell-based.
Series [24] deals with WiDr. In words: Antitumor activity against mixed human 10% WiDr NTRneo/ 90% WiDr tumor cells injected in CD1 nude mouse assessed as growth delay at 2000 umol/kg, ip in DMSO. Type of series: functional. The method in brief: (§4)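 WiDr tumors grown in CD-1 nude mice from stably NTR-transfected WiDr-NTRneo cells, either alone or mixed 1:9 with NTR-ve WiDr cells. Each mouse received a single i.p. dose. The read-out was median growth delay for tumors to reach an endpoint size of 15 mm mean diameter. Long-term controls were counted as tumors not palpable 100 days after treatment. The aziridine positive control was included in every experiment.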

Series [25] deals with EMT6. Put plainly: Antitumor activity against mixed mouse EMT6/EMT6 NTRpuro cells injected in CD1 nude mouse assessed as cell kill at 2000 umol/kg, ip in DMSO after 18 hrs. Type of series: functional.
Series [26] concerns WiDr. In words: Antitumor activity against human 100% WiDr NTRneo tumor cells injected in CD1 nude mouse assessed as growth delay at 2000 umol/kg, ip in DMSO. The format is functional. The method in brief:
as §4

The test system of series [27] is WiDr. Put plainly: Antitumor activity against mixed human 10% WiDr NTRneo/ 90% WiDr tumor cells injected in CD1 nude mouse assessed as growth delay at 1000 umol/kg, ip in DMSO. Type of series: functional. The method in brief:
as §3

Series [28] deals with WiDr. Put plainly: Antitumor activity against human 100% WiDr NTRneo tumor cells injected in CD1 nude mouse assessed as growth delay at 1000 umol/kg, ip in DMSO. The format is functional. The method in brief: as §3
Series [29] concerns EMT6. In words: Antitumor activity against mixed mouse EMT6/EMT6 NTRpuro cells injected in CD1 nude mouse assessed as cell kill at 1000 umol/kg, ip in DMSO after 18 hrs. Type of series: functional.
Series [30] has as its system EMT6. Put plainly: Antitumor activity against mixed mouse EMT6/EMT6 NTRpuro cells injected in CD1 nude mouse assessed as cell kill at 133 umol/kg, ip in DMSO/PEG after 18 hrs. Type of series: functional.
For series [31], the system named is WiDr. In words: Antitumor activity against mixed human 10% WiDr NTRneo/ 90% WiDr tumor cells injected in CD1 nude mouse assessed as growth delay at 750 umol/kg, ip in DMSO. Type of series: functional. In outline: as §3
The nature of series [32]: Toxicity in ip dosed CD1 nude mouse in DMSO/PEG. Type of series: organism-based. As to conditions: in vivo. The method in brief:
as §2

In series [33] the test system is WiDr. Put plainly: Antitumor activity against human 100% WiDr NTRneo tumor cells injected in CD1 nude mouse assessed as growth delay at 133 umol/kg, ip in DMSO/PEG. The format is functional. The method in brief:
as §3

The structures appear in SMILES notation. Converted amounts (≈) assume the structure as drawn.

Broadly, the IC50 is the midpoint of a concentration-inhibition curve. Read a high IC50 as a need for much substance. By solubility is commonly meant the dissolved amount per volume that the medium holds. A word on the logD: it is the decadic logarithm of the distribution of all forms, ionised or not, between an organic phase and buffer at a given pH. Read a high logD as higher lipophilicity. With `CS(=O)(=O)OCCN(CCBr)c1cc(C(N)=O)c([N+](=O)[O-])cc1[N+](=O)[O-]`, the IC50 in the series on V79 [1] stood at 0.11 µM; with EMT6 [5], 76 µM; in series [11], 0.19 µM; in the series with WiDr [12] it was 0.22 µM; in the series on WiDr [13], 80 µM; in the series on EMT6 [16], 0.05 µM. The IC50 in the series on V79 [21] worked out at 133 µM; in series [23] it was 135 µM. For the same compound, the solubility in series [2] is 230 µM (≈ 105 µg/mL). Also, the Activity in the series with V79 [3] is 10 µM; in the series on V79 [4], 2 µM; in the series on V79 [15] it was greater than 250 µM; with WiDr [19], greater than 82 days; in the series with WiDr [20] it was 26 days. Besides, the MTD in series [6] worked out at 1780 µmol/kg. In [7], the remaining at 24 h came out at 71%. Further, in the series on EMT6 [8], the LCK is greater than 3.61. For the same compound, the “Ratio IC50” value was 1260 with V79 [9], 1510 in the series with EMT6 [10], 715 in [17] and 387 with WiDr [22]. Further, in the series on V79 [14], the Ratio came to 0.2. In series [18], this compound registered a logD of 0.49.

Take `CS(=O)(=O)OCCN(CCOS(C)(=O)=O)c1cc(C(N)=O)c([N+](=O)[O-])cc1[N+](=O)[O-]`: the IC50 with V79 [1] was 0.49 µM; in the series with EMT6 [5], 189 µM; in [11] it was 1.2 µM; with WiDr [12], 0.67 µM; in the series on WiDr [13], 24 µM; with EMT6 [16], 0.32 µM. Moreover, the IC50 in the series with V79 [21] was 536 µM; in series [23], 226 µM. Moreover, the Activity in the series on V79 [3] was 152 µM; in the series with V79 [4], 13 µM; in the series on WiDr [24], 20 days; with V79 [15], greater than 300 µM; in the series with WiDr [26] it was greater than 82 days. Moreover, the MTD in series [6] was found to be 2000 µmol/kg. Moreover, the “Ratio IC50” value with V79 [9] came out at 1200; in the series with EMT6 [10], 755; in [17], 220; in the series with WiDr [22], 55. Also, the LCK with EMT6 [25] is listed as greater than 2.6. Further, the logD in series [18] is -0.7.

For `CS(=O)(=O)OCCN(CCCl)c1cc(C(N)=O)c([N+](=O)[O-])cc1[N+](=O)[O-]`, the IC50 with V79 [1] amounted to 0.55 µM; in the series on EMT6 [5] it was 211 µM; in series [11], 0.78 µM; in the series with WiDr [12], 0.7 µM; in the series with WiDr [13], 246 µM; with EMT6 [16], 0.3 µM. Also, the IC50 with V79 [21] is 504 µM; in series [23], 522 µM. The Activity with V79 [3] is 33 µM; in the series with V79 [4] it was 5.3 µM; in the series with WiDr [27] it was 38 days; in the series on V79 [15] it was greater than 1000 µM; with WiDr [28] it was greater than 80 days. Besides, the MTD in [6] is 1000 µmol/kg. The “Ratio IC50” value in the series on V79 [9] worked out at 1060; in the series with EMT6 [10], 942; in series [17] it was 697; in the series on WiDr [22], 442. Moreover, in the series on V79 [14], the Ratio came out at 0.16. The compound also yielded a logD in series [18] of 0.42. The LCK in the series on EMT6 [29] is recorded as greater than 3.82.

Consider `CS(=O)(=O)c1cc([N+](=O)[O-])c(C(N)=O)cc1N(CCBr)CCBr`, for which the IC50 in the series with V79 [1] was 0.16 µM; in the series with EMT6 [5], 39 µM; in series [11], 0.4 µM; in the series with WiDr [12], 0.58 µM; with WiDr [13], 37 µM; in the series on EMT6 [16] it was 0.09 µM. Besides, the concentration for half-maximal inhibition (IC50) stood at 80 µM in the series with V79 [21] and 86 µM in [23]. The amount in solution in [2] (solubility) came to 70 µM (≈ 33.1 µg/mL). Also, the Activity with V79 [3] was 16 µM; in the series on V79 [4] it was 5.5 µM; with WiDr [31], 36 days; in the series with V79 [15] it was greater than 100 µM; with WiDr [33] it was greater than 83 days. Also, the MTD in series [6] was 750 µmol/kg; in series [32], 133 µmol/kg. The remaining at 24 h in series [7] was determined as 63%. The LCK with EMT6 [30] came to 2.24. The “Ratio IC50” value in the series on V79 [9] came to 508; in the series on EMT6 [10], 490; in series [17], 265; with WiDr [22], 74. Moreover, the logD in [18] was 1.02.
